Published values pooled from the literature.
Protocols differ between the studies behind these lines.
Target: Beta-adrenergic receptor kinase 1 (GRK2, Homo sapiens, UniProt P25098)
Residues used in one study (P25098 1-689): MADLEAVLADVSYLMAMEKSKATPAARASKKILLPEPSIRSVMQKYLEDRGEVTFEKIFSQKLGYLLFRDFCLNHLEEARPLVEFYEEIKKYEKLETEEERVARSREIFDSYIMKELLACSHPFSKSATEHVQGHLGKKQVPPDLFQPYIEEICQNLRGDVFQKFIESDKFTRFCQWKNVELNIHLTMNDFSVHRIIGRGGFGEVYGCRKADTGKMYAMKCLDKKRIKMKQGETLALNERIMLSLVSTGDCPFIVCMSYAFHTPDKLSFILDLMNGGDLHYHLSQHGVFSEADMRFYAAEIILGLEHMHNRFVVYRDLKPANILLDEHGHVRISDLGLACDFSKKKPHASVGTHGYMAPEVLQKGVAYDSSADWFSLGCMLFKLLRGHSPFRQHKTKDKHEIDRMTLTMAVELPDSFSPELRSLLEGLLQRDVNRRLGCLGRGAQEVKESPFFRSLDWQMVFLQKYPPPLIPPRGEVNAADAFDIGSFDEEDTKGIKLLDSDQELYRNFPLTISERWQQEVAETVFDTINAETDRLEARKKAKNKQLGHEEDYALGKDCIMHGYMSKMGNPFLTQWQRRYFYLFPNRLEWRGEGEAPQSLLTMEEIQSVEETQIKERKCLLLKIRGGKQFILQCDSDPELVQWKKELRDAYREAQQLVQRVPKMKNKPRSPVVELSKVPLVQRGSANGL

SMILES | effect on | method | tested at | remaining binding [%]
CNC(=O)[C@@H]1CC[C@@H](n2c(-c3ccc4cnccc4c3)nc3ccc(C(=O)NCc4cccc(C(N)=O)c4)cc32)C1 | binding | competition with immobilised ligand | 1 µM | 92
C=CC(=O)N1CCC(C(=O)NCC(=O)N2CCN(c3nc(-c4cnc(N)nc4C(F)F)nc(N4CCOCC4)n3)CC2)CC1 | binding | competition with immobilised ligand | 1 µM | 100
CN(c1nccc(-c2cnn3ncccc23)n1)C1CC1 | binding | – | 1 µM | 64
CNCc1ccccc1-c1csc([C@@H](C)Nc2nc(C)nc3cc(OC)c(OC)cc23)c1 | cell-free assay | competition with immobilised ligand | 1 µM | 86
COc1ccnn2ncc(-c3ccnc(N(C)C)n3)c12 | binding | – | 1 µM | 100
CNC(=O)Nc1ccc2c(c1)CC[C@@]21OC(=O)N(CC(=O)N(Cc2ccc(F)cc2)[C@@H](C)C(F)(F)F)C1=O | cell-free assay | competition with immobilised ligand | 1 µM | 74
F[C@@H]1CCN(c2nccc(-c3cnn4ncccc34)n2)C1 | binding | – | 1 µM | 54
C[C@@H](c1ccc(-n2cnc3c(N)ncnc32)cc1)N1CCc2nn(C)c(Cc3ccccc3)c2C1=O | binding | competition with immobilised ligand | 0.1 µM | 67
Cc1c(C(=O)O)cc(-c2ccc(C3CCNCC3)cc2)c2ccc(-c3ccc(C(F)(F)F)cc3)cc12 | binding | competition with immobilised ligand | 1 µM | 100
O=C(NCCCN1CCOCC1)c1ccc(Nc2nccc(-c3cc4ccccc4s3)n2)cc1 | binding | competition with immobilised ligand | 1 µM | 65
COc1cnc(Nc2cccc(S(N)(=O)=O)c2)nc1N1CCN(c2ccccc2)CC1 | binding | competition with immobilised ligand | 1 µM | 88
O=C(c1ccc(Nc2nccc(-c3cc4ccccc4s3)n2)cc1)N1CCC(N2CCCC2)CC1 | binding | competition with immobilised ligand | 1 µM | 100
C[C@H]1CCN(c2nccc(-c3cnn4ncccc34)n2)C1 | binding | competition with immobilised ligand | 1 µM | 50
O=C(Nc1c[nH]nc1C(=O)NC1CCNCC1)c1cc(F)cc(F)c1 | binding | competition with immobilised ligand | 1 µM | 100
CCCCN(CCCC)C(=O)CN1C[C@H](c2cc(OC)c3c(c2)OCO3)[C@@H](C(=O)O)[C@@H]1CC(C)(C)CCC | cell-free assay | competition with immobilised ligand | 1 µM | 71.8
O=C(NCCCN1CCOCC1)c1ccc(Nc2ncc(Cl)c(-c3ccc(Cl)s3)n2)cc1 | binding | competition with immobilised ligand | 1 µM | 91
CN(C)c1ncc(F)c(-c2cnn3ncccc23)n1 | binding | competition with immobilised ligand | 1 µM | 88
Cc1nc(C2CCN(C(=O)c3ccc(OC(F)(F)F)cc3N)CC2)c2ncc(N3CCN(C)CC3)cc2n1 | cell-free assay | competition with immobilised ligand | 1 µM | 92
CN(C)c1nccc(-c2cnc3ncccn23)n1 | binding | competition with immobilised ligand | 1 µM | 92
Cc1c(NC(=O)c2cc(C(N)=O)nc3cc(F)ccc23)c(C(F)(F)F)nn1Cc1ccc(C(C)(C)C)cc1 | cell-free assay | competition with immobilised ligand | 1 µM | 100
